Publication PMC6557269 (Journal of controlled release : official journal of the …, 2019)
Ends that are not written are not given here. * marks the point of attachment. DTPA = O=C(O)CN(CCN(CC(=O)O)CC(=O)O)CCN(CC(=O)O)CC(=O)*; PEG = 40 kDa poly(ethylene glycol)

Columns and labels:
TIP1 protein = target: T1, TIP1 protein (Homo sapiens, UniProt O14907); assay: Surface plasmon resonance; assay type: binding; settings: SPR BIAcore 2000, TIP1 on CM5 chip, Supplementary figure 1
T1 sequence (O14907 1-124): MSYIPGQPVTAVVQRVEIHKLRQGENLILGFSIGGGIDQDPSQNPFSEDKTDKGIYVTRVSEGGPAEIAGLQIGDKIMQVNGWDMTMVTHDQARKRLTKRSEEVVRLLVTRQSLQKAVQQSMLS

HT3 tumors [1] = assay: NanoSPECT/CT imaging, heterotopic cervical tumors; assay type: in vivo, nude mice
OE33 tumors [2] = assay: NanoSPECT/CT imaging, heterotopic esophageal tumors; assay type: in vivo, nude mice
A549 tumors = assay: NanoSPECT/CT imaging, heterotopic lung tumors; assay type: in vivo; settings: nude mice, 48 h post injection, tumor irradiated 3 x 3 Gy
BxPC3 tumors = assay: NanoSPECT/CT imaging, heterotopic pancreatic tumors; assay type: in vivo; settings: nude mice, 48 h post injection, tumor irradiated 3 x 3 Gy
D54 tumors = assay: NanoSPECT/CT imaging, heterotopic glioblastoma tumors; assay type: in vivo; settings: nude mice, 48 h post injection, tumor irradiated 3 x 3 Gy
HT3 tumors [3] = assay type: in vivo, nude mice
OE33 tumors [4] = assay type: in vivo, nude mice
OE33 tumors [5] = assay: Autoradiography of tumor and muscle sections; assay type: in vivo, nude mice; settings: phosphor imager plate 16 h, after SPECT imaging
Outline: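 After SPECT, tumors were sectioned at 200 micron, with leg muscle sections as control tissue. Sections were exposed to a phosphor imager plate for 16 h at −20 °C, and the plate was scanned to map microdistribution of the ¹¹¹In-labelled PEG-peptide.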

[6] = nude mice, i.v. ~500 μCi, 48 h and 72 h post injection, n=3 per group
[7] = right hind limb tumor 3 x 3 Gy vs left sham tumor
[8] = 96 h post injection, gamma counter, n=3 per group

Row | Substance | binding to immobilized TIP1 (sensogram comparison) (TIP1 protein) | tumor binding by SPECT, HT3 tumors (HT3 tumors [1]; [6]) | effect of irradiating the tumor on tumor binding, HT3 (HT3 tumors [1]; [7]) | tumor binding by SPECT, OE33 tumors (OE33 tumors [2]; [6]) | effect of irradiating the tumor on tumor binding, OE33 (OE33 tumors [2]; [7]) | tumor binding by SPECT/CT, irradiated A549 tumors, compared to PEG-control (A549 tumors) | tumor binding by SPECT/CT, irradiated BxPC3 tumors, compared to PEG-control (BxPC3 tumors) | tumor binding by SPECT/CT, irradiated D54 tumors, compared to PEG-control (D54 tumors) | tumor uptake in biodistribution vs control peptide, HT3 (HT3 tumors [3]; [8]) | presence in blood and liver, HT3 tumor-bearing mice (HT3 tumors [3]; mouse, in vivo) | tumor uptake in biodistribution vs control peptide, OE33 (OE33 tumors [4]; [8]) | presence in blood and liver, OE33 tumor-bearing mice (OE33 tumors [4]; mouse, in vivo) | microscopic distribution in OE33 tumor sections (OE33 tumors [5]) | uptake in leg muscle sections (control tissue) (OE33 tumors [5])
1 | HGVIGRV [scrambled peptide, reference compound] | did not show binding |  |  |  |  |  |  |  |  |  |  |  |  | 
2 | ^111In-labeled PEG-DTPA-HVGGSSV: DTPA-PEG-HVGGSSV labeled with ^111Indium ({DTPA-PEG}-HVGGSSV; also: 111In chelated by DTPA) |  | bound | did not affect tumor binding | bound | did not affect tumor binding | enhanced binding | enhanced binding | enhanced binding | significantly higher (p<0.001) | observed in the blood and liver | significantly higher (p<0.001) | observed in the blood and liver | even distribution | no peptide uptake
3 | mPEG40K-carbonyl-Lys(CHX-A”-DTPA)-AEEAc-Lys(CHX-A”-DTPA)-AEEAc-Trp-Lys(CHX-A”-DTPA)-AEEAc-Gly-Ile-Arg-Leu-Arg-Gly-OH [PEG-HVGGSSV, mPEG40K-carbonyl-Lys(CHX-A”-DTPA)-AEEAc-Lys(CHX-A”-DTPA)-AEEAc-Trp-Lys(CHX-A”-DTPA)-AEEAc-Gly-Ile-Arg-Leu-Arg-Gly-OH trifluoroacetate Salt] | did not alter the binding affinity |  |  |  |  |  |  |  |  |  |  |  |  | 
